Measured values: ChEMBL document CHEMBL1134393, “Synthesis and biological activity of analogues of the antidiabetic/antiobesity agent 3-guanidinopropionic acid: discovery of a novel aminoguanidinoacetic acid antidiabetic agent” (2001)

Legend:
[1] = In vivo blood glucose was determined in obese, hyperglycemic, hyperinsulinemic, insulin-resistant KKAy mice after a dose of 500 mg/kg for 4 days; type: functional, Mus musculus
How it was run: (§1)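 KKAy mice (KK female × Ay male cross) allocated to treatment or control groups (n = 6) after pretest glucose. Compound given in food, equivalent to 500 mg/kg per day for 4 days. Nonfasting blood drawn from the retroorbital sinus; glucose measured by autoanalyzer. Result expressed as treated/control glucose ratio (T/C). Wilcoxon rank sum test applied when T/C < 0.80.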

Rattus norvegicus = species: Rattus norvegicus; test: (§2) In vitro [14C]- creatine uptake (1 mM) was determined in rat A10 smooth muscle cells at a concentration of (1 mM); type: functional
How it was run: (§3)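 Rat A10 smooth muscle cells grown in DMEM with 10% FBS and used in log-phase growth. Cells washed, then incubated at 37 °C in Hanks buffer (pH 7.4, 10 mM Hepes, 20 mM glucose, 0.2% fatty-acid-free BSA) with [14C]creatine (1 mM) plus test compound (1 mM) for 30–120 min. Ice-cold washes, NaOH lysis, scintillation counting. Uptake normalised to medium specific activity and extract protein; reported as % inhibition.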

[2] = target: Creatine kinase M-type (Oryctolagus cuniculus) (UniProt P00563); test: In vitro kinase activity (phosphorylation) of creatine kinase was determined
[3] = In vivo blood glucose was determined in obese, hyperglycemic, hyperinsulinemic, insulin-resistant […] after a dose of 500 mg/kg for 4 days; type: functional, Mus musculus; how it was run: as §1
A10 = test: as §2; type: functional; how it was run: as §3
[4] = target: Sodium- and chloride-dependent creatine transporter 1 (Rattus norvegicus) (UniProt P28570); test: In vitro [14C]- creatine uptake (1 mM) was determined in rat A10 smooth muscle cells at a concentration of (1 mM)

Sequence of Creatine kinase M-type (Oryctolagus cuniculus) (P00563 whole entry, looked up): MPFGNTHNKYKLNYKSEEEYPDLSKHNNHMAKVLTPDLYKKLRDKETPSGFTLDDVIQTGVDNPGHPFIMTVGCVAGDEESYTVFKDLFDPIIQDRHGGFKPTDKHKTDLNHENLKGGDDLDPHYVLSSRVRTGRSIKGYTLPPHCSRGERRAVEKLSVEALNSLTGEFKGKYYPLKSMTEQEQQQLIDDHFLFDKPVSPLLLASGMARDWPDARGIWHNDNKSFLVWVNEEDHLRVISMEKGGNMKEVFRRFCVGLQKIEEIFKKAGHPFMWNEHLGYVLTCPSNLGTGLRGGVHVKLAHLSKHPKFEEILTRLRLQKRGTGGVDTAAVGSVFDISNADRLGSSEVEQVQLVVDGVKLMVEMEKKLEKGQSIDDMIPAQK

| Compound | MISS T/C [1] | also measured |
| --- | --- | --- |
| N#CN/C(N)=N\CCC(=O)O | 0.92 | – |
| N=C(N)NCCS(=O)(=O)O | 0.91 | – |
| N=C(N)NNCC(=O)O | 0.61 | Inhibition (Rattus norvegicus): 36%; Activity [2]: 0.5 |
| N=C(N)N[C@H]1CCC[C@@H]1C(=O)O | 0.9 | – |
| Cl.N=C(N)CSCC(=O)O | 0.92 | – |
| O=C(O)CCNc1nc2ccccc2s1 | 0.87 | – |
| NC(=O)NCCC(=O)O | 1.06 | – |
| O=C(O)CCNc1nc2ccccc2[nH]1 | 0.95 | – |
| C/N=C(\N)SCCC(=O)O.Cl | 0.59 | – |
| N=C(N)NCC(O)C(=O)O (stereo unspecified) | 1.1 | – |
| N=C(N)NCCC(=O)O [OMPENACLID] | – | MISS T/C [3]: 0.52; Inhibition (A10): 97%; Activity [2]: 5 |
| CC(CN=C(N)N)C(=O)O (stereo unspecified) | 0.86 | – |
| CC(=O)NC(=N)NCCC(=O)O | 0.88 | – |
| N=C(N)NCCc1nnn[nH]1 | 0.94 | – |
| CN(C)C(=N)SCCC(=O)O.Cl | 1.08 | – |
| N=C(N)N[C@H]1CCCC[C@@H]1C(=O)O | 0.93 | – |
| Cl.N=C(N)NC/C(=N/O)C(=O)O | 0.97 | – |
| CSC(=N)NCCC(=O)O | 1.1 | – |
| CCOC(=O)CCN=C(N)N.Cl | 0.87 | – |
| Cl.Cl.N/C(=N\CCC(=O)O)c1ccccc1N | 0.92 | – |
| CC(=N)NCCC(=O)O | 0.77 | – |
| CC(CC(=O)O)N=C(N)N (stereo unspecified) | 0.77 | – |
| N=C(N)NCCc1c[nH]c(S)n1 | 0.8 | – |
| O=C(O)CCNc1nccs1 | 0.99 | – |
| CCCCCC(CC(=O)O)N=C(N)N (stereo unspecified) | 0.88 | – |
| N=C(N)c1ccc(CC(=O)O)[nH]1 | 1.1 | – |

| Compound | MISS T/C [1] | also measured |
| --- | --- | --- |
| N/C(S)=N/CCC(=O)O | 0.99 | – |
| Cl.N=C(N)S/C=C\C(=O)O | 0.95 | – |
| N=C(N)NCC(=O)O [GUANIDINO ACETATE] | 0.62 | – |
| O=C(O)CCNC1=NCCN1 | 0.97 | – |
| Nc1ncnc2c1cnn2CCC(=O)O | 1.27 | – |
| C/N=C(\N)NCCC(=O)O | 1.02 | – |
| N/C(=N/CCC(=O)O)N[N+](=O)[O-] | 0.84 | – |
| C/N=C(\NC)SCCC(=O)O.Cl | 1.06 | – |
| N=C(N)N[C@H]1CCC[C@H]1C(=O)O | 0.97 | – |
| Nc1ccc[n+](CC(=O)O)c1.[Cl-] | 0.94 | – |
| CCCCCC(CN=C(N)N)C(=O)O (stereo unspecified) | 0.79 | – |
| N=C(N)SCCC(=O)O | 0.53 | – |
| N=C(N)NCC(Cc1ccccc1)C(=O)O (stereo unspecified) | 0.93 | – |
| Nc1ncnc2nn(CCC(=O)O)cc12 | 1.08 | – |
| CCCCCCN=C(N)NCCC(=O)O | 0.85 | – |
| N[C@@H](Cc1c[nH]cn1)C(=O)O [HISTIDINE] | 0.8 | – |
| N=C(N)S/C=C\C(=O)O [ZAPA] | 0.68 | – |
| N=C(N)NCCC[C@H](N)C(=O)O [ARGININE] | 1.02 | – |
| Cl.NC(=O)CCN=C(N)N | 0.96 | – |
| CCc1cc(O)nc(NCCC(=O)O)n1 | 0.96 | – |
| N=C(N)NOCC(=O)O | 0.83 | – |
| COC(=O)NC(=N)NCCC(=O)O | 0.88 | – |
| O=C(O)CCNc1ncccn1 | 1.01 | – |
| CN(CCC(=O)O)C(=N)N | 1.02 | – |
| N=C(N)NC(CC(=O)O)c1ccccc1 (stereo unspecified) | 0.95 | – |
| N=C(N)c1ccccc1NCCC(=O)O | 0.73 | – |

| Compound | MISS T/C [1] | also measured |
| --- | --- | --- |
| O=C(O)CCNc1[nH]cnc2ncnc1-2 | 0.85 | – |
| O=C(O)CCNC1=NCCS1 | 0.85 | – |
| Cl.N=C(N)SCC(=O)O | 0.86 | – |
| NC(N)=NC[C@H](N)C(=O)O | 0.35 | – |
| CN(CC(=O)O)C(=N)N [CREATINE] | – | Activity [2]: 100; Inhibition [4]: 92% |
| O=C(O)CCn1ccnc1 | 0.81 | – |
| N=C(N)NCC(S)C(=O)O (stereo unspecified) | 0.83 | – |
| Cl.N=C(N)SCCCC(=O)O | 0.87 | – |
| CNC(CN=C(N)N)C(=O)O.Cl.Cl (stereo unspecified) | 0.96 | – |
| N=C(N)NCCP(=O)(O)O | 0.81 | – |
| N=C(N)N[C@H]1CCCC[C@H]1C(=O)O | 0.92 | – |
| Nc1cccc(CC(=O)O)n1 | 1.08 | – |
| N=C(N)N1CCCC(C(=O)O)C1 (stereo unspecified) | 1 | – |
| O=C(O)CCNc1ccccn1 | 0.2 | – |
| N=C(N)c1cccn1CCC(=O)O | 0.93 | – |
| Nc1cccc[n+]1CCC(=O)[O-] | 1.07 | – |
| O=C(O)CCn1cccn1 | 1.11 | – |
| N=C(N)Nc1ccc(C(=O)O)cc1 [4-GUANIDINO-BENZOIC ACID] | 0.8 | – |
| Cl.N=C(N)CCCC(=O)O | 0.93 | – |
| Cl.NC(N)=NC[C@@H](N)C(=O)O | 0.92 | – |
| N=C(N)NCCCC(=O)O | 0.8 | – |
| O=C(O)Cc1c[nH]cn1 [IMIDAZOLE ACETIC ACID] | 0.68 | – |
| N=C(N)N1CCCCC1CC(=O)O (stereo unspecified) | 0.91 | – |
| Cl.N=C(N)NCCC(=O)NO | 1.05 | – |
